Reference: ChEMBL document CHEMBL1123311, “Synthesis and antitumor and antiviral properties of 5-halo- and 5-(trifluoromethyl)-2'-deoxyuridine 3',5'-cyclic monophosphates and neutral triesters” (1986)
Converted amounts (≈) assume the structure as drawn.

Columns and labels:
Human alphaherpesvirus 2 [1] = assay: Evaluation of antiviral activity against Herpes simplex virus type 2 (HSV-2) strain Lyons; type: functional
Method in brief: (§1)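 Virus-induced cytopathogenicity scored in primary rabbit kidney cell cultures. Value is the minimum concentration reducing cytopathogenicity by 50%. Cytotoxicity on uninfected cells was read as the minimal concentration causing a microscopically detectable change in normal cell morphology, tested up to 400 μg/mL.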

Vaccinia virus = assay: Evaluation of antiviral activity against Vaccinia virus; type: functional; conditions: Orthopoxvirus vaccinia; method in brief: as §1
Human alphaherpesvirus 1 [2] = assay: Evaluation of antiviral activity against Herpes simplex virus type 1 (HSV-1) strain KOS.; type: functional; method in brief: as §1
L1210 [3] = assay: Evaluation of cytostatic activity by using antitumor assays against murine leukemia L1210 cells; type: functional; conditions: Mus musculus, read-out: ID50 (the source's name)
Human alphaherpesvirus 2 [4] = assay: Evaluation of antiviral activity against Herpes simplex virus type 2 (HSV-2) strain G; type: functional; method in brief: as §1
Human alphaherpesvirus 2 [5] = assay: Evaluation of antiviral activity against Herpes simplex virus type 2 (HSV-2) strain 196.; type: functional; method in brief: as §1
Homo sapiens = species on record: Homo sapiens; assay: Evaluation for antitumor activity against human lymphoblast Raji cells; type: functional; conditions: Homo sapiens, Raji; read-out: ID50 (the source's name)
[6] = test system: Vesicular stomatitis virus; assay: Evaluation of antiviral activity against Vesicular stomatitis virus.; type: functional; method in brief: as §1
Human alphaherpesvirus 1 [7] = assay: Evaluation of antiviral activity against Herpes simplex virus type 1 (HSV-1) strain McIntyre; type: functional; method in brief: as §1
L1210 [8] = assay: Evaluation of antitumor activity against mutant murine leukemia L1210 cells; type: functional; conditions: Mus musculus, read-out: ID50 (the source's name)
Method in brief: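 Proliferation of mutant murine leukemia L1210/BdUrd cells, selected from parental L1210/0 for growth in 260 μg/mL 5-bromo-2'-deoxyuridine. Value is the dose inhibiting proliferation by 50%.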

Raji = assay: Evaluation of antitumor activity against thymidine kinase deficient Raji cell line; type: functional; conditions: Homo sapiens, read-out: ID50 (the source's name)
Human alphaherpesvirus 1 [9] = assay: Evaluation of antiviral activity against Herpes simplex virus type 1 (HSV-1) strain F; type: functional; method in brief: as §1
Human alphaherpesvirus 1 [10] = assay: Compound was evaluated for the antiviral activity against Herpes simplex virus type 1 (HSV-1) strain KOS.; type: functional; conditions: read-out: ID50 (the source's name); method in brief: as §1
Human alphaherpesvirus 1 [11] = assay: Compound was evaluated for the antiviral activity against Herpes simplex virus type 1 (HSV-1) strain F; type: functional; conditions: read-out: ID50 (the source's name); method in brief: as §1
[12] = test system: Vesicular stomatitis virus; assay: Compound was evaluated for the antiviral activity against Vesicular stomatitis virus.; type: functional; method in brief: as §1
[13] = target: Thymidylate synthase (Mus musculus) (UniProt P07607); assay: Compound was evaluated for the inhibition of L1210 thymidylate synthetase (L1210 dTMP)
Method in brief: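 Enzyme source was a partially purified extract of murine leukemia L1210 cells. The dTMP synthetase assay followed an earlier published method, and no reaction conditions are given here.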

[14] = target: Thymidylate synthase (Mus musculus) (UniProt P07607); assay: Compound was evaluated for the inhibition of L1210 Thymidylate synthase
Method in brief: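 Thymidylate (dTMP) synthetase inhibition measured with a partially purified extract of L1210 cells as the enzyme source.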

Thymidylate synthase (Mus musculus), sequence (P07607 whole entry, looked up): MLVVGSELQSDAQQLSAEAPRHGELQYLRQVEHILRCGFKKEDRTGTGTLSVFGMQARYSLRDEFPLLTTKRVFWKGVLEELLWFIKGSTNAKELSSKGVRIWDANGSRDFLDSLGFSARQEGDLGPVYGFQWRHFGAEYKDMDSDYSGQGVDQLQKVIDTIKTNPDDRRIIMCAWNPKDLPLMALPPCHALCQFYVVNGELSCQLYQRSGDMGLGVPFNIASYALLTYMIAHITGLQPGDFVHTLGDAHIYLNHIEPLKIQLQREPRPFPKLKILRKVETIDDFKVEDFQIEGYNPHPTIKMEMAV

Compound: O=c1[nH]c(=O)n([C@H]2C[C@H](O)[C@@H](CO)O2)cc1F [FLOXURIDINE]
- MIC50 (Human alphaherpesvirus 2 [1]): 10 µg/mL (≈ 40.6 µM)
- MIC50 (Vaccinia virus): 0.1 µg/mL (≈ 0.406 µM)
- MIC50 (Human alphaherpesvirus 1 [2]): 6 µg/mL (≈ 24.4 µM)
- IC50 (L1210 [3]): 0.02 µg/mL (≈ 0.0812 µM)
- MIC50 (Human alphaherpesvirus 2 [4]): 8 µg/mL (≈ 32.5 µM)
- MIC50 (Human alphaherpesvirus 2 [5]): 150 µg/mL (≈ 609 µM)
- IC50 (Homo sapiens): 0.004 µg/mL (≈ 0.0162 µM)
- MIC50 [6]: > 200 µg/mL
- MIC50 (Human alphaherpesvirus 1 [7]): 4 µg/mL (≈ 16.2 µM)
- IC50 (L1210 [8]): 1.8 µg/mL (≈ 7.31 µM)
- IC50 (Raji): 1.55 µg/mL (≈ 6.3 µM)
- MIC50 (Human alphaherpesvirus 1 [9]): 8 µg/mL (≈ 32.5 µM)

Compound: COP1(=O)OC[C@H]2O[C@@H](n3cc(I)c(=O)[nH]c3=O)C[C@@H]2O1 (stereo partly specified)
- MIC50 (Human alphaherpesvirus 2 [1]): 150 µg/mL (≈ 349 µM)
- MIC50 (Vaccinia virus): 20 µg/mL (≈ 46.5 µM)
- MIC50 (Human alphaherpesvirus 2 [4]): 300 µg/mL (≈ 698 µM)
- MIC50 (Human alphaherpesvirus 2 [5]): 300 µg/mL (≈ 698 µM)
- MIC50 [6]: > 400 µg/mL
- MIC50 (Human alphaherpesvirus 1 [7]): 70 µg/mL (≈ 163 µM)
- IC50 (Human alphaherpesvirus 1 [10]): 150 µg/mL (≈ 349 µM)
- IC50 (Human alphaherpesvirus 1 [11]): 150 µg/mL (≈ 349 µM)

Compound: N.O=c1[nH]c(=O)n([C@H]2C[C@@H]3O[PH](O)(O)OC[C@H]3O2)cc1Cl
- MIC50 (Human alphaherpesvirus 2 [1]): 20 µg/mL
- MIC50 (Vaccinia virus): 2 µg/mL
- MIC50 (Human alphaherpesvirus 1 [2]): 20 µg/mL
- IC50 (L1210 [3]): 337 µg/mL
- MIC50 (Human alphaherpesvirus 2 [4]): 40 µg/mL
- MIC50 (Human alphaherpesvirus 2 [5]): 150 µg/mL
- MIC50 [12]: > 400 µg/mL
- IC50 (Homo sapiens): 337 µg/mL
- MIC50 (Human alphaherpesvirus 1 [7]): 100 µg/mL
- IC50 (L1210 [8]): > 1000 µg/mL
- IC50 (Raji): > 1000 µg/mL
- MIC50 (Human alphaherpesvirus 1 [9]): 100 µg/mL
- Ki/Km [13]: > 356

Compound: O=c1[nH]c(=O)n([C@H]2C[C@H](O)[C@@H](COP(=O)(O)O)O2)cc1C(F)(F)F
- MIC50 (Human alphaherpesvirus 2 [1]): 0.6 µg/mL (≈ 1.59 µM)
- MIC50 (Vaccinia virus): 0.2 µg/mL (≈ 0.532 µM)
- MIC50 (Human alphaherpesvirus 1 [2]): 0.7 µg/mL (≈ 1.86 µM)
- IC50 (L1210 [3]): 0.017 µg/mL (≈ 0.0452 µM)
- MIC50 (Human alphaherpesvirus 2 [4]): 0.7 µg/mL (≈ 1.86 µM)
- MIC50 (Human alphaherpesvirus 2 [5]): 0.7 µg/mL (≈ 1.86 µM)
- IC50 (Homo sapiens): 0.169 µg/mL (≈ 0.449 µM)
- MIC50 [6]: > 400 µg/mL
- MIC50 (Human alphaherpesvirus 1 [7]): 0.4 µg/mL (≈ 1.06 µM)
- Ki/Km [14]: 0.061
- IC50 (L1210 [8]): 38 µg/mL (≈ 101 µM)
- IC50 (Raji): 212 µg/mL (≈ 564 µM)
- MIC50 (Human alphaherpesvirus 1 [9]): 0.7 µg/mL (≈ 1.86 µM)

Compound: N.O=c1[nH]c(=O)n([C@H]2C[C@@H]3O[PH](O)(O)OC[C@H]3O2)cc1I
- MIC50 (Human alphaherpesvirus 2 [1]): 7 µg/mL
- MIC50 (Vaccinia virus): 2 µg/mL
- MIC50 (Human alphaherpesvirus 1 [2]): 2 µg/mL
- IC50 (L1210 [3]): ≥ 500 µg/mL
- MIC50 (Human alphaherpesvirus 2 [4]): 10 µg/mL
- MIC50 (Human alphaherpesvirus 2 [5]): 20 µg/mL
- IC50 (Homo sapiens): 54 µg/mL
- MIC50 [6]: > 400 µg/mL
- MIC50 (Human alphaherpesvirus 1 [7]): 7 µg/mL
- Ki/Km [14]: > 355
- IC50 (L1210 [8]): > 500 µg/mL
- IC50 (Raji): > 500 µg/mL
- MIC50 (Human alphaherpesvirus 1 [9]): 2 µg/mL

Compound: N.O=c1[nH]c(=O)n([C@H]2C[C@@H]3O[PH](O)(O)OC[C@H]3O2)cc1Br
- MIC50 (Human alphaherpesvirus 2 [1]): 2 µg/mL
- MIC50 (Vaccinia virus): 1 µg/mL
- MIC50 (Human alphaherpesvirus 1 [2]): 2 µg/mL
- IC50 (L1210 [3]): 457 µg/mL
- MIC50 (Human alphaherpesvirus 2 [4]): 2 µg/mL
- MIC50 (Human alphaherpesvirus 2 [5]): 20 µg/mL
- IC50 (Homo sapiens): 224 µg/mL
- MIC50 [6]: > 400 µg/mL
- MIC50 (Human alphaherpesvirus 1 [7]): 2 µg/mL
- Ki/Km [14]: > 354
- IC50 (L1210 [8]): > 1000 µg/mL
- IC50 (Raji): > 1000 µg/mL
- MIC50 (Human alphaherpesvirus 1 [9]): 2 µg/mL

Compound: COP1(=O)OC[C@H]2O[C@@H](n3cc(Br)c(=O)[nH]c3=O)C[C@@H]2O1 (stereo partly specified)
- MIC50 (Human alphaherpesvirus 2 [1]): 70 µg/mL (≈ 183 µM)
- MIC50 (Vaccinia virus): 10 µg/mL (≈ 26.1 µM)
- MIC50 (Human alphaherpesvirus 1 [2]): > 200 µg/mL
- IC50 (L1210 [3]): > 100 µg/mL
- MIC50 (Human alphaherpesvirus 2 [4]): > 200 µg/mL
- MIC50 (Human alphaherpesvirus 2 [5]): > 200 µg/mL
- IC50 (Homo sapiens): > 100 µg/mL
- MIC50 [6]: > 200 µg/mL
- MIC50 (Human alphaherpesvirus 1 [7]): > 200 µg/mL
- IC50 (L1210 [8]): > 100 µg/mL
- IC50 (Raji): > 100 µg/mL
- MIC50 (Human alphaherpesvirus 1 [9]): > 200 µg/mL

Compound: O=c1[nH]c(=O)n([C@H]2C[C@H](O)[C@@H](CO)O2)cc1Cl [CHLORODEOXYURIDINE]
- MIC50 (Human alphaherpesvirus 2 [1]): 2 µg/mL (≈ 7.61 µM)
- MIC50 (Vaccinia virus): 0.2 µg/mL (≈ 0.761 µM)
- MIC50 (Human alphaherpesvirus 1 [2]): 2 µg/mL (≈ 7.61 µM)
- IC50 (L1210 [3]): 21.3 µg/mL (≈ 81.1 µM)
- MIC50 (Human alphaherpesvirus 2 [4]): 1 µg/mL (≈ 3.81 µM)
- MIC50 (Human alphaherpesvirus 2 [5]): 2 µg/mL (≈ 7.61 µM)
- IC50 (Homo sapiens): 8.54 µg/mL (≈ 32.5 µM)
- MIC50 [6]: > 400 µg/mL
- MIC50 (Human alphaherpesvirus 1 [7]): 2 µg/mL (≈ 7.61 µM)
- IC50 (L1210 [8]): 339 µg/mL (≈ 1290 µM)
- IC50 (Raji): > 1000 µg/mL
- MIC50 (Human alphaherpesvirus 1 [9]): 0.7 µg/mL (≈ 2.67 µM)

Compound: N.O=c1[nH]c(=O)n([C@H]2C[C@@H]3O[PH](O)(O)OC[C@H]3O2)cc1C(F)(F)F
- MIC50 (Human alphaherpesvirus 2 [1]): 10 µg/mL
- MIC50 (Vaccinia virus): 0.4 µg/mL
- MIC50 (Human alphaherpesvirus 1 [2]): 10 µg/mL
- IC50 (L1210 [3]): 0.116 µg/mL
- MIC50 (Human alphaherpesvirus 2 [4]): 10 µg/mL
- MIC50 (Human alphaherpesvirus 2 [5]): 40 µg/mL
- IC50 (Homo sapiens): 1.81 µg/mL
- MIC50 [6]: > 400 µg/mL
- MIC50 (Human alphaherpesvirus 1 [7]): 10 µg/mL
- Ki/Km [14]: 30.4
- IC50 (L1210 [8]): 22 µg/mL
- IC50 (Raji): ≥ 500 µg/mL
- MIC50 (Human alphaherpesvirus 1 [9]): 20 µg/mL

Compound: O=c1[nH]c(=O)n([C@H]2C[C@H](O)[C@@H](CO)O2)cc1C(F)(F)F [TRIFLURIDINE]
- MIC50 (Human alphaherpesvirus 2 [1]): 1 µg/mL (≈ 3.38 µM)
- MIC50 (Vaccinia virus): 0.2 µg/mL (≈ 0.675 µM)
- MIC50 (Human alphaherpesvirus 1 [2]): 0.7 µg/mL (≈ 2.36 µM)
- IC50 (L1210 [3]): 0.006 µg/mL (≈ 0.0203 µM)
- MIC50 (Human alphaherpesvirus 2 [4]): 0.6 µg/mL (≈ 2.03 µM)
- MIC50 (Human alphaherpesvirus 2 [5]): 1 µg/mL (≈ 3.38 µM)
- IC50 (Homo sapiens): 0.15 µg/mL (≈ 0.506 µM)
- MIC50 [6]: > 40 µg/mL
- MIC50 (Human alphaherpesvirus 1 [7]): 0.7 µg/mL (≈ 2.36 µM)
- IC50 (L1210 [8]): 47 µg/mL (≈ 159 µM)
- IC50 (Raji): 180 µg/mL (≈ 608 µM)
- MIC50 (Human alphaherpesvirus 1 [9]): 0.7 µg/mL (≈ 2.36 µM)
